{
  "source": "ChEMBL document CHEMBL1124026",
  "about": "“Nitrosoimidazoles: highly bactericidal analogues of 5-nitroimidazole drugs” (J Med Chem, 1988)",
  "key": {"[1]": {"assay": "Half-life measured in 0.1 M KPO4 buffer at PH 7", "assay_type": "ADME", "settings": "0.1 M potassium phosphate buffer", "procedure,_shortened": "(§1)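 Decay followed as loss of UV absorbance at each compound's absorbance maximum in 0.1 M potassium phosphate, pH 7.0, 0.05–1.0 mM compound. Decay first order; half-life taken as time to 50% absorbance loss, from linear regression, given as mean ± standard deviation.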"}, "[2]": {"assay": "Half-life measured on Bacteroides fragilis in BHIS medium", "assay_type": "ADME, organism-based", "settings": "Bacteroides fragilis culture"}, "[3]": {"assay": "Half-life measured on Escherichia coli SR58 in BHI medium; value ranges from 1-3", "assay_type": "ADME, organism-based", "settings": "Escherichia coli SR58 culture"}, "Clostridium perfringens": {"test_system": "Clostridium perfringens", "assay": "Minimum inhibitory concentration measured against Clostridium perfringens strain", "assay_type": "functional", "procedure,_shortened": "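Twofold serial dilutions in BHIS medium with 5% Me2SO; each well inoculated with stationary-phase bacterial suspension (10^7 cfu/mL). Plates incubated anaerobically at 37 °C in Gaspak jars; growth scored after 17 h.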"}, "Escherichia coli [4]": {"test_system": "Escherichia coli", "assay": "Minimum inhibitory concentration measured against Escherichia coli AB1157 strain (Uvr+ Rec+)", "assay_type": "functional", "procedure,_shortened": "(§2)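 Compounds serially diluted 2-fold in BHIS medium containing 5% Me2SO. Each well inoculated with bacteria from a stationary-phase culture, suspension at 10^7 cfu/mL. Incubated anaerobically at 37 °C in Gaspak jars; growth read after 17 h.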"}, "Escherichia coli [5]": {"test_system": "Escherichia coli", "assay": "Minimum inhibitory concentration measured against Escherichia coli AB1885 strain (UvrB- Rec+)", "assay_type": "functional", "procedure,_shortened": "as §2"}, "Escherichia coli [6]": {"test_system": "Escherichia coli", "assay": "Minimum inhibitory concentration measured against Escherichia coli EE128 strain (Uvr+ RecA-)", "assay_type": "functional", "procedure,_shortened": "as §2"}, "Escherichia coli [7]": {"test_system": "Escherichia coli", "assay": "Minimum inhibitory concentration measured against Escherichia coli EE349 strain (UvrB- Rec+)", "assay_type": "functional", "procedure,_shortened": "as §2"}, "Escherichia coli [8]": {"test_system": "Escherichia coli", "assay": "Minimum inhibitory concentration measured against Escherichia coli SR58 strain (RecA- UvrB-)", "assay_type": "functional", "procedure,_shortened": "as §2"}, "Bacteroides fragilis": {"test_system": "Bacteroides fragilis", "assay": "Minimum inhibitory concentration measured against Bacteroides fragilis strain", "assay_type": "functional", "procedure,_shortened": "as §2"}, "[9]": {"assay": "Half-life measured in BHI spent medium", "assay_type": "ADME", "procedure,_shortened": "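Spent BHI medium prepared by removing E. coli by centrifugation and filtration after maximal logarithmic growth. Compound at 0.05–1.0 mM; UV absorbance at its maximum followed. First-order half-life (time to 50% absorbance loss) from linear regression, mean ± standard deviation.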"}, "[10]": {"assay": "Half-life measured on Escherichia coli SR58 in BHI medium; value ranges from 3-4", "assay_type": "ADME, organism-based", "settings": "Escherichia coli SR58 culture"}, "[11]": {"assay": "Half-life measured in 0.1 M KPO4 buffer atPH 7", "assay_type": "ADME", "settings": "0.1 M potassium phosphate buffer, pH 7", "procedure,_shortened": "as §1"}, "[12]": {"assay": "Half-life measured on Escherichia coli SR58 in BHI medium; value ranges from 4-6", "assay_type": "ADME, organism-based", "settings": "Escherichia coli SR58 culture"}},
  "data": [
    {"smiles": "O=Nc1[nH]cnc1-c1ccccc1", "values": [
      {"measurement": "half-life", "setting": "[1]", "value": 330, "unit": "min"},
      {"measurement": "half-life", "setting": "[2]", "value": "< 2", "unit": "min"},
      {"measurement": "half-life", "setting": "[3]", "value": 1, "unit": "min"}
    ]},
    {"smiles": "Cn1cnc(-c2ccccc2)c1[N+](=O)[O-]", "values": [
      {"measurement": "MIC", "setting": "Clostridium perfringens", "value": 15, "unit": "µM"},
      {"measurement": "MIC", "setting": "Escherichia coli [4]", "value": "> 500", "unit": "µM"},
      {"measurement": "MIC", "setting": "Escherichia coli [5]", "value": "> 500", "unit": "µM"},
      {"measurement": "MIC", "setting": "Escherichia coli [6]", "value": 30, "unit": "µM"},
      {"measurement": "MIC", "setting": "Escherichia coli [7]", "value": 100, "unit": "µM"},
      {"measurement": "MIC", "setting": "Escherichia coli [8]", "value": 8, "unit": "µM"},
      {"measurement": "MIC", "setting": "Bacteroides fragilis", "value": "< 2", "unit": "µM"}
    ]},
    {"smiles": "Cn1cnc(-c2ccccc2)c1N=O", "values": [
      {"measurement": "half-life", "setting": "[1]", "value": 540, "unit": "min"},
      {"measurement": "half-life", "setting": "[9]", "value": 40, "unit": "min"},
      {"measurement": "half-life", "setting": "[2]", "value": "< 2", "unit": "min"},
      {"measurement": "half-life", "setting": "[10]", "value": 3, "unit": "min"}
    ]},
    {"smiles": "Cn1cnc(N=O)c1-c1ccccc1", "values": [
      {"measurement": "half-life", "setting": "[11]", "value": "> 600", "unit": "min"},
      {"measurement": "half-life", "setting": "[9]", "value": 160, "unit": "min"},
      {"measurement": "half-life", "setting": "[2]", "value": "< 2", "unit": "min"},
      {"measurement": "half-life", "setting": "[12]", "value": 4, "unit": "min"}
    ]},
    {"smiles": "Cn1cnc([N+](=O)[O-])c1-c1ccccc1", "values": [
      {"measurement": "MIC", "setting": "Clostridium perfringens", "value": "> 500", "unit": "µM"},
      {"measurement": "MIC", "setting": "Escherichia coli [4]", "value": "> 500", "unit": "µM"},
      {"measurement": "MIC", "setting": "Escherichia coli [5]", "value": "> 500", "unit": "µM"},
      {"measurement": "MIC", "setting": "Escherichia coli [6]", "value": "> 500", "unit": "µM"},
      {"measurement": "MIC", "setting": "Escherichia coli [7]", "value": "≥ 500", "unit": "µM"},
      {"measurement": "MIC", "setting": "Escherichia coli [8]", "value": 500, "unit": "µM"},
      {"measurement": "MIC", "setting": "Bacteroides fragilis", "value": 500, "unit": "µM"}
    ]},
    {"smiles": "O=[N+]([O-])c1[nH]cnc1-c1ccccc1", "values": [
      {"measurement": "MIC", "setting": "Clostridium perfringens", "value": 250, "unit": "µM"},
      {"measurement": "MIC", "setting": "Escherichia coli [4]", "value": "> 500", "unit": "µM"},
      {"measurement": "MIC", "setting": "Escherichia coli [5]", "value": "> 500", "unit": "µM"},
      {"measurement": "MIC", "setting": "Escherichia coli [8]", "value": 130, "unit": "µM"},
      {"measurement": "MIC", "setting": "Bacteroides fragilis", "value": 30, "unit": "µM"}
    ]},
    {"smiles": "Cc1ncc([N+](=O)[O-])n1CCO", "note": "[METRONIDAZOLE]", "values": [
      {"measurement": "MIC", "setting": "Clostridium perfringens", "value": 13, "unit": "µM"},
      {"measurement": "MIC", "setting": "Escherichia coli [4]", "value": "> 500", "unit": "µM"},
      {"measurement": "MIC", "setting": "Escherichia coli [5]", "value": "> 500", "unit": "µM"},
      {"measurement": "MIC", "setting": "Escherichia coli [6]", "value": 600, "unit": "µM"},
      {"measurement": "MIC", "setting": "Escherichia coli [7]", "value": "> 600", "unit": "µM"},
      {"measurement": "MIC", "setting": "Escherichia coli [8]", "value": 100, "unit": "µM"},
      {"measurement": "MIC", "setting": "Bacteroides fragilis", "value": 6, "unit": "µM"}
    ]}
  ]
}
